Screening data: PubChem BioAssay, Johns Hopkins Ion Channel Center
The list is not random: actives were taken first. Their share in the collection is about 3.5%.
MrgX1 antagonist: blocks BAM8-22 activation of human MrgX1 receptor; MRGX1-HEK293 calcium flux, Fluo-4, BAM8-22 antagonism; hits give low values; 310,000 compounds, 1.3% hits; B-score at 10 µM; Q96LB2; AID 588676;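 active = calcium-response B-score plate-corrected more than 3 library SD below zero, starting fluorescence within 5 deviations, no agonist response on first addition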;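 note: peak minus trough fluorescence over baseline after final BAM8-22 challenge near maximal dose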
MrgX1 agonist: activates human MrgX1 receptor signaling. MrgX1-HEK293 cells, Fluo-4 calcium fluorescence, agonist mode; hits give high values. B-score at 10 µM. 310,000 compounds, 0.44% hits. AID 588627;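 active = calcium response B-score plate-corrected fluorescence ratio at least 3 library SD, with starting fluorescence B-score inside 5 SD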
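System – MrgX1-expressing HEK293 cells · Incubation – cells plated overnight, dye loaded 0.5 h 37 °C, 0.5 h room temperature · Technique – kinetic Fluo-4 NW fluorescence of intracellular calcium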
RGS4 inh: inhibitors of human RGS4. P49798. HEK293 M3R/RGS4 inducible, Fluo-4 calcium flux; hits give high values; triggered by carbachol at its EC20. B-score at 10 µM. 310,000 compounds, 0.45% hits. AID 463165;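 active = B-score, a plate-corrected calcium signal, over three deviations above library mean, with baseline fluorescence within five deviations of library mean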;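 note: RGS4 expression induced by doxycycline in cells with stable M3 receptor; B-score is computed from the integrated fluorescence ratio over baseline after carbachol; higher B-score means a larger calcium signal and so more RGS4 inhibition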
Target sequence (P49798 whole entry, looked up): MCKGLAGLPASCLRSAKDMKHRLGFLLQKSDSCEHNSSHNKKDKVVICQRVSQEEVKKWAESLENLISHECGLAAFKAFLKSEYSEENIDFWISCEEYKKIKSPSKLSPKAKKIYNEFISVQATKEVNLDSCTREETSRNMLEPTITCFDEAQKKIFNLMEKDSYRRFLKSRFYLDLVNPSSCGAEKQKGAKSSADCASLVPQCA
MrgX1 allo act: human MrgX1 positive allosteric modulation, primary screen | Q96LB2 | MrgX1-HEK293, Fluo-4 calcium flux, FDSS; hits give high values | B-score at 10 µM | 310,000 compounds, 0.63% hits | AID 588675;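 active = plate-corrected calcium response at least 3 library SD above typical, normal starting fluorescence, not activating the receptor alone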;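 note: compound read alongside a low EC10 to EC30 dose of BAM8-22 agonist; peak minus trough fluorescence over baseline measured at the second addition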
RGS4 act: potentiators or activators of RGS4. 310,000 compounds, 0.92% hits. B-score at 10 µM. HEK293 M3R/inducible RGS4, carbachol calcium flux Fluo4; hits give low values;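 active = B-score of the integrated calcium signal more than 4 SD below the library mean, with starting fluorescence not abnormally high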;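 note: negative B-score means reduced calcium response which marks RGS4 activation or potentiation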
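Assay system: HEK293 FlpIn-TREx cells, stable M3R, doxycycline-inducible RGS4 / Probe or stimulus: carbachol, ECmax concentration / Times: overnight RGS4 induction, 30 min dye load 37 °C, 20 min compound RT / Signal: kinetic calcium fluorescence imaging with Fluo4-AM dye, 2 µM / Measure: Agonist-evoked peak-minus-minimum fluorescence over baseline, integrated ratio, B score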
RGS4 act valid: confirmation of RGS4 activators; shares compounds with RGS4 act; HEK293 M3R/RGS4 inducible, carbachol calcium flux Fluo4; inhibition, % at 10 µM; 1,100 compounds, 89% hits;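 active = inhibition above 3 SD of the buffer control wells, cut at about 41% in these data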;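 note: signal is the integrated peak-minus-minimum Fluo4 fluorescence over baseline ratio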
RGS4 act ctr: activity in cells without induced RGS4 expression; shares compounds with RGS4 act; HEK293 M3R non-induced RGS4, Fluo4 calcium flux; after carbachol challenge at its EC90; inhibition, % at 10 µM; 1,100 compounds, 82% hits; AID 602283;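 active = inhibition exceeding 3 SD of buffer-only control wells, cut at about 26% in these data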;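 note: percent drop in integrated peak-minus-baseline over baseline Fluo4 ratio after carbachol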
An asterisk follows results filed as active; i = inactive; nt = no result shown.

SMILES | MrgX1 antagonist | MrgX1 agonist | RGS4 inh | MrgX1 allo act | RGS4 act | RGS4 act valid | RGS4 act ctr
CCCn1c(C(C)Nc2nc(-c3ccc(C)cc3)cs2)nc2ccccc21 (stereo not given) | i | i | i | i | i | nt | nt
CCN(CC)CCCOC(=O)C(c1ccccc1)c1ccccc1 | -6.22* | i | i | i | -10.1* | 94.0* | 93.8*
CCCCNC(=S)N(C)/N=C/c1sc(N2CCCCC2)nc1-c1cccs1 | -8.71* | i | i | i | i | nt | nt
CN1CCC(=C2c3ccccc3C=Cc3ccccc32)CC1 | i | i | i | i | i | nt | nt
CCC(C)(O)c1[nH]c2ccc(C#N)cc2c1C (stereo not given) | i | i | i | i | i | nt | nt
Cc1ccccc1Cn1c(C(=O)OC(C)C)cc2c1ccn2C | i | i | i | i | -8.02* | 90.0* | 50.3*
Cc1ccc(Nc2nc(Cl)nc(NC(C)(C)C)n2)cc1 | i | i | i | i | -8.18* | 71.0* | 38.8*
CN(C)C(C)(C)C#CC(O)(c1ccccc1)c1ccccc1 | i | i | i | i | -8.72* | 92.0* | 88.3*
Cc1cc(OCCCCCN2CCCC2)ccc1Cl | i | i | i | i | -9.46* | 80.5* | 26.8*
COCCN(CCOC)S(=O)(=O)c1ccc(Cl)nc1 | i | i | i | i | i | nt | nt
Cc1[nH]c(C)c(S(=O)(=O)NCCc2ccc(S(N)(=O)=O)cc2)c1C(=O)N1CCCC1 | i | i | i | i | i | nt | nt
COc1cc(/C=C2/C(C)=C(C#N)c3nc(N)c(C#N)c(C)c32)ccc1OCC(=O)O | i | i | i | i | i | nt | nt
Cc1cc(OCC(=O)Nc2nccs2)c2c(C)cc(=O)oc2c1 | i | i | i | i | i | nt | nt
O=C(NC1CC2CCCC(C1)N2Cc1ccccc1)C1CCCCC1 (stereo not given) | i | i | i | i | -9.86* | 59.5* | 0.0
COc1cccc(C(=O)C2CCCN(Cc3cccc(-n4nc(C)cc4C)c3)C2)c1 (stereo not given) | i | i | i | i | -9.79* | 93.0* | 75.3*
COc1ccc(OC)c2c1C(=O)C(Cl)=C(Cl)C2=O | i | i | i | i | -8.25* | 79.5* | 64.8*
CCc1ccc(NC(=O)c2sc3nc(C)nc(N4CCN(c5ccccn5)CC4)c3c2C)cc1 | i | i | i | i | -8.48* | 63.5* | 83.8*
CCCC1Oc2ccccc2C(=O)N(CC(=O)c2ccc3c(c2)OCCO3)C1=O (stereo not given) | i | i | i | i | -9.02* | 58.5* | 0.0
COc1cc(NC(=O)c2oc3ccccc3c2C)ccc1NC(=O)c1ccco1 | i | i | i | i | i | nt | nt
Nc1ncc(Br)cc1S(=O)(=O)NCCC(=O)N1CCN(c2ccccn2)CC1 | i | i | i | i | -8.67* | 75.0* | 83.8*
O=C1Nc2ccc(Br)cc2C1=C1CCCCC1 | i | i | i | i | -8.74* | 36.5* | 0.0
O=C(CSCC(=O)N1CCCCC1)Nc1nc(-c2cccs2)cs1 | i | i | i | i | i | nt | nt
Cc1ccc(Cc2c(C)nc3nc(SCC(=O)NCCCN4CCCC4)nn3c2C)cc1 | i | i | i | i | -9.64* | 41.0* | 0.0
O=C(NNC(=S)NC1CCCCC1)c1sc2ccccc2c1Cl | i | i | i | i | i | nt | nt
Cc1ccc(C)c(NC(=O)C(NCC(C)(C)N2CCOCC2)c2ccccc2)c1 (stereo not given) | i | i | i | i | -10.3* | 92.0* | 94.8*
CC(NS(=O)(=O)c1ccc(OCC(=O)NCc2ccncc2)cc1)c1ccccc1 (stereo not given) | i | i | i | i | i | nt | nt
Cc1cccc(C)c1NC(=O)NNC(=O)c1cc(C(C)(C)C)nn1Cc1ccccc1 | i | i | i | i | i | nt | nt
COc1ccccc1N(CCC#N)C(=O)CSc1nc(-c2ccccc2)cn1N | i | i | i | i | i | nt | nt
